B1: tRNA (parent)
chain: GUUCCGUUGGCGUAAUGGUAACGCGUCUCCCUCCUAAGGAGAAGACUGCGGGUUCGAGUCCCGUACGGAACG

In this data set the parent is B1. The experiment in a line: yeast fitness, log relative to wild type (ln ratio); higher = fitter; tRNA-Arg(CCU), competitive growth, 37 C, 1 M NaCl. In a few lines:
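Fitness is the natural log of a genotype's generation count divided by that of the wild type. A combinatorial library of tRNA-Arg(CCU) variants sat on a HIS3 centromeric plasmid in BY4742 lacking the chromosomal gene, from two independent transformations. Pools grew 4 generations in SC-HIS at 30 °C, then ~6.5 generations (~26.5 h) in SC-HIS 1M NaCl at 37 °C, with three outputs per input. Generations came from OD-scaled log2 output/input frequency, inverse-variance weighted across replicates, with variants counted by 125 bp paired-end Illumina sequencing.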
Turning to GGUCCAUUGGCGUAAUGGUAACGCGUUUCCCUCCUAAGGAGACGACUGCGGGUUCGAGUCCCGUAUGGAAUG [U2G G6A C27U A43C C66U C71U], the “yeast fitness (ln)” value is -0.373.
To GCUCCAUUGGCGUAAUGGUAACGCGUCUCCCUCCUAAGGAGACGACUGCGGGUUCGAGUCCCGUACGGAGCG [U2C G6A A43C A70G] belongs -0.231.
With GUUCCAUUGGCGUAAUGGUAACGCGUUUCCCUCCUAAGGAGAAGACUGCGGGUUCGAGUCCCGUAUGGAACG [G6A C27U C66U] the figure was -0.0352.
With GCUCCAUUGGCGUAAUGGUAACGCGUUUCCCUCCUAAGGAGAAGAUUGCGGGUUCGAGUCCCGUACGGAAUG [U2C G6A C27U C46U C71U] the figure was -0.119; with GUUCCUUUGGCGUAAUGGUAACGCGUCUCCCUCCUAAGGAGAAGAUUGCGGGUUCGAGUCCCGUAAGGGACG [G6U C46U C66A A69G], -0.0364; with GGUCCAUUGGCGUAAUGGUAACGCGUCUCCCUCCUAAGGAGACGACUGCGGGUUCGAGUCCCGUACGGGGCG [U2G G6A A43C A69G A70G], -0.185.
On to AGUCCUUUGGCGUAAUGGUAACGCGUCUCCCUCCUAAGGAGAAGAUUGCGGGUUCGAGUCCCGUACGGGGCG [G1A U2G G6U C46U A69G A70G], for which the “yeast fitness (ln)” value was -0.247.
With AUUCCAUUGGCGUAAUGGUAACGCGUCUCCCUCCUAAGGAGACGAUUGCGGGUUCGAGUCCCGUACGGGGUG [G1A G6A A43C C46U A69G A70G C71U] the figure was -0.252; with GCUCCUUUGGCGUAAUGGUAACGCGUCUCCCUCCUAAGGAGACGACUGCGGGUUCGAGUCCCGUAAGGGUUG [U2C G6U A43C C66A A69G A70U C71U], -0.321; with GCUCCUUUGGCGUAAUGGUAACGCGUCUCCCUCCUAAGGAGACGACUGCGGGUUCGAGUCCCGUACGGAGUG [U2C G6U A43C A70G C71U], -0.185.
With AUUCCUUUGGCGUAAUGGUAACGCGUUUCCCUCCUAAGGAGACGAUUGCGGGUUCGAGUCCCGUAAGGAACG [G1A G6U C27U A43C C46U C66A] the figure was -0.168.
To GUUCCUUUGGCGUAAUGGUAACGCGUUUCCCUCCUAAGGAGAAGAUUGCGGGUUCGAGUCCCGUAUGGGUUG [G6U C27U C46U C66U A69G A70U C71U] belongs -0.51; to AUUCCUUUGGCGUAAUGGUAACGCGUUUCCCUCCUAAGGAGAAGACUGCGGGUUCGAGUCCCGUAAGGAGCG [G1A G6U C27U C66A A70G], -0.228.
On to GCUCCAUUGGCGUAAUGGUAACGCGUCUCCCUCCUAAGGAGAAGACUGCGGGUUCGAGUCCCGUAUGGGUUG [U2C G6A C66U A69G A70U C71U], for which the “yeast fitness (ln)” value was -0.343.
With AGUCCAUUGGCGUAAUGGUAACGCGUUUCCCUCCUAAGGAGAAGAUUGCGGGUUCGAGUCCCGUAAGGAGUG [G1A U2G G6A C27U C46U C66A A70G C71U] the figure was -0.282; with AGUCCAUUGGCGUAAUGGUAACGCGUUUCCCUCCUAAGGAGAAGAUUGCGGGUUCGAGUCCCGUACGGGUCG [G1A U2G G6A C27U C46U A69G A70U], -0.233.
As for AUUCCGUUGGCGUAAUGGUAACGCGUUUCCCUCCUAAGGAGAAGACUGCGGGUUCGAGUCCCGUACGGAAUG [G1A C27U C71U], the “yeast fitness (ln)” value was -0.0389.
To AUUCCGUUGGCGUAAUGGUAACGCGUUUCCCUCCUAAGGAGACGACUGCGGGUUCGAGUCCCGUACGGAUCG [G1A C27U A43C A70U] belongs -0.329; to GCUCCUUUGGCGUAAUGGUAACGCGUCUCCCUCCUAAGGAGACGAUUGCGGGUUCGAGUCCCGUAAGGAACG [U2C G6U A43C C46U C66A], -0.0972; to GUUCCGUUGGCGUAAUGGUAACGCGUUUCCCUCCUAAGGAGAAGACUGCGGGUUCGAGUCCCGUACGGAGCG [C27U A70G], -0.037.
To AGUCCGUUGGCGUAAUGGUAACGCGUUUCCCUCCUAAGGAGACGACUGCGGGUUCGAGUCCCGUAAGGAUUG [G1A U2G C27U A43C C66A A70U C71U] belongs -0.499; to AGUCCAUUGGCGUAAUGGUAACGCGUUUCCCUCCUAAGGAGACGACUGCGGGUUCGAGUCCCGUACGGGUUG [G1A U2G G6A C27U A43C A69G A70U C71U], -0.484.
With AGUCCGUUGGCGUAAUGGUAACGCGUCUCCCUCCUAAGGAGAAGAUUGCGGGUUCGAGUCCCGUAUGGAGCG [G1A U2G C46U C66U A70G] the figure was -0.148; with AUUCCUUUGGCGUAAUGGUAACGCGUUUCCCUCCUAAGGAGACGACUGCGGGUUCGAGUCCCGUAAGGAAUG [G1A G6U C27U A43C C66A C71U], -0.498.
Take GCUCCGUUGGCGUAAUGGUAACGCGUUUCCCUCCUAAGGAGAAGACUGCGGGUUCGAGUCCCGUACGGGUUG [U2C C27U A69G A70U C71U]: the “yeast fitness (ln)” value was -0.278.
To GGUCCAUUGGCGUAAUGGUAACGCGUCUCCCUCCUAAGGAGAAGACUGCGGGUUCGAGUCCCGUAUGGGGCG [U2G G6A C66U A69G A70G] belongs -0.448.
To AGUCCAUUGGCGUAAUGGUAACGCGUCUCCCUCCUAAGGAGACGAUUGCGGGUUCGAGUCCCGUAAGGAGUG [G1A U2G G6A A43C C46U C66A A70G C71U] belongs -0.169; to GCUCCGUUGGCGUAAUGGUAACGCGUCUCCCUCCUAAGGAGACGAUUGCGGGUUCGAGUCCCGUAUGGGGUG [U2C A43C C46U C66U A69G A70G C71U], -0.315; to GCUCCAUUGGCGUAAUGGUAACGCGUUUCCCUCCUAAGGAGACGACUGCGGGUUCGAGUCCCGUACGGAAUG [U2C G6A C27U A43C C71U], -0.209.
To GGUCCUUUGGCGUAAUGGUAACGCGUCUCCCUCCUAAGGAGACGACUGCGGGUUCGAGUCCCGUAUGGGUUG [U2G G6U A43C C66U A69G A70U C71U] belongs -0.468.
Consider GUUCCUUUGGCGUAAUGGUAACGCGUUUCCCUCCUAAGGAGAAGACUGCGGGUUCGAGUCCCGUACGGAAUG [G6U C27U C71U], for which the “yeast fitness (ln)” value was -0.222.
To GUUCCUUUGGCGUAAUGGUAACGCGUCUCCCUCCUAAGGAGAAGAUUGCGGGUUCGAGUCCCGUACGGAUUG [G6U C46U A70U C71U] belongs -0.189.
With GCUCCAUUGGCGUAAUGGUAACGCGUUUCCCUCCUAAGGAGACGAUUGCGGGUUCGAGUCCCGUAUGGAACG [U2C G6A C27U A43C C46U C66U], the “yeast fitness (ln)” value is -0.0567.
With GUUCCGUUGGCGUAAUGGUAACGCGUUUCCCUCCUAAGGAGACGACUGCGGGUUCGAGUCCCGUAUGGAGCG [C27U A43C C66U A70G] the figure was -0.227.
To GGUCCUUUGGCGUAAUGGUAACGCGUCUCCCUCCUAAGGAGAAGAUUGCGGGUUCGAGUCCCGUAUGGAGUG [U2G G6U C46U C66U A70G C71U] belongs -0.152; to GGUCCUUUGGCGUAAUGGUAACGCGUCUCCCUCCUAAGGAGAAGAUUGCGGGUUCGAGUCCCGUAUGGAGCG [U2G G6U C46U C66U A70G], -0.137; to GUUCCGUUGGCGUAAUGGUAACGCGUCUCCCUCCUAAGGAGAAGAUUGCGGGUUCGAGUCCCGUACGGAUCG [C46U A70U], 0.00508.
To GGUCCUUUGGCGUAAUGGUAACGCGUUUCCCUCCUAAGGAGACGAUUGCGGGUUCGAGUCCCGUAUGGAACG [U2G G6U C27U A43C C46U C66U] belongs -0.262.

For the origin of these results see the RNAGym collection of RNA variant scans (doi:10.1038/s41586-018-0170-7).
